Most compounds without a hit are left out; they make up all but 5.8% or so of the library.
ROMK mod: modulates human ROMK potassium channel activity; P48048; Tet-inducible ROMK, thallium flux fluorescence; actives lie on both sides; B-score at 10 µM; 130,000 compounds, 2% hits;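 active = signal ratio slope over the read window, or its plate-corrected B-score, at least 3 SD from the plate mean, either direction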;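 note: B-score of the F/F0 ratio slope over 7 to 12 s after thallium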
NCF1 inh: blocks human p47phox regulatory protein of NADPH oxidases. 220,000 compounds, 0.53% hits. P14598. inhibition, % at 24.7 µM. p47phox/p22phox peptide binding, fluorescence polarization, 2 h. AID 1274;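 active = inhibition above about 30%, limit read from the data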;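 note: 0% = p47phox with labelled peptide and 100% = labelled peptide alone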
RBBP9 inhibitor: inhibitors of human serine hydrolase RBBP9; recombinant RBBP9, FP-Rh probe fluorescence polarization; inhibition, % at 7.94 µM; 220,000 compounds, 0.2% hits;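 active = inhibition above the campaign mean of all tested compounds plus 3 SD, cut at about 14% in these data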;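 note: plate controls were DMSO wells with RBBP9 for no effect and wells lacking RBBP9 protein for full effect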
Target sequence (O75884 whole entry, looked up): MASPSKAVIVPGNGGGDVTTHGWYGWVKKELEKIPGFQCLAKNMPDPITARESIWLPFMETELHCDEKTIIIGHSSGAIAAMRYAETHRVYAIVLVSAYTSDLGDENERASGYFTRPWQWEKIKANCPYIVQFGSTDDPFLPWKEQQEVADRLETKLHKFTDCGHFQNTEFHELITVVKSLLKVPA
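system = RBBP9 protein | input = RBBP9 at 2.5 µM in dispensed solution, before mixing | measured by = fluorescence polarization (mP), excitation 525 nm, emission 598 nm | incubation = enzyme-compound preincubation 30 min, then probe labeling 45 min, 25 °C | buffer or medium = Tris-NaCl-Pluronic buffer, pH 8.0 | compound = single dose 7.94 µM | also added = FP-Rh probe, 375 nM dispensing solution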
WT yeast gro inh: growth inhibition of WT yeast, mitochondrial fusion screen; mitochondrial fusion phenotypic screen, WT strain; inhibition, % at 10 µM; 190,000 compounds, 2.1% hits; AID 1362; in the data active = inhibition above about 58%; tested in S. cerevisiae
Cl transport mod: KCC2 (human) Cl- transport modulation. Q9H2X9. KCC2 cells, thallium flux FluoZin-2 fluorescence. B-score of Tl+ flux slope (higher = more flux/activation; lower = inhibition) at 10 µM. 190,000 compounds, 2.2% hits;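 active = thallium flux slope and its plate-corrected score both differing from the plate sample mean at a set confidence after two filtering rounds, in either direction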;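 note: slope of fluorescence scaled to starting intensity during 10 to 20 s after thallium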
14-3-3 Bad PPI: disrupts binding of bovine 14-3-3 zeta to phospho-Bad peptide. P63103. TR-FRET 14-3-3zeta/Dy647-pBad peptide displacement, 1 h. inhibition, % at 21.7 µM. 220,000 compounds, 0.71% hits. AID 781;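 active = inhibition above about 70%, limit read from the data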;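 note: 0% = full 14-3-3 plus peptide FRET controls and 100% = background without 14-3-3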
Target sequence (P63103 whole entry, looked up): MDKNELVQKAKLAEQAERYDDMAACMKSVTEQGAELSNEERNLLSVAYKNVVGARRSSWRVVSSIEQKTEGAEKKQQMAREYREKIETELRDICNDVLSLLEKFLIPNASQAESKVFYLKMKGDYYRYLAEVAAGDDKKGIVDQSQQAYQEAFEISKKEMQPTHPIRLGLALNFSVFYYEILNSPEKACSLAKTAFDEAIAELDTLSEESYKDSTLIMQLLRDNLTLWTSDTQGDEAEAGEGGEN
Numbers without * were called inactive; / = no result given; [ ] = dose if it differs, or a comment.

SMILES | ROMK mod | NCF1 inh | RBBP9 inhibitor | WT yeast gro inh | Cl transport mod | 14-3-3 Bad PPI
O=C(Nc1nccs1)c1cc(-c2ccccc2)nc2ccccc12 | -0.69 | -16 | -16 | 31 | 0.17 | 26
Cc1nonc1C(=O)N/N=C/c1ccccc1 | -0.37 | 1 | 2 | 2 | 0.43 | 0
COc1ccc2nc(NC(=O)CN(c3ccc(C)cc3)S(=O)(=O)c3c(C)nn(C)c3C)sc2c1 | -1.3 | -10 | -11 | 69* | / | 4
O=C(NC1CCCCC1)N(Cc1nc2ccccc2c(=O)[nH]1)C1CCCC1 | -1.1 | 31* | 4 | -9 | / | /
CC(OC(=O)c1ccc(S(=O)(=O)NCc2ccco2)cc1)C(=O)Nc1ccc(Cl)cn1 (centres undefined) | 0.018 | -17 | -3 | -4 | 0.75 | -21
O=C(Nc1ccccc1)C1=C[C@@H](c2ccc(C(F)(F)F)cc2)C[C@@H](OCc2ccc(CO)cc2)O1 | / | / | -15 | 63* | 0.59 | -2
CC(C)/C(=N\NS(=O)(=O)c1ccc(Br)cc1)c1cccs1 | 0.016 | -5 | -7 | 29 | 0.041 | 8
COc1cccc(NC(=S)N(CCCN2CCCC2)Cc2cccn2Cc2ccc(Cl)cc2)c1 | -0.17 | -10 | -2 | 59* | 0.66 | 2
C=CCN(c1ccccc1)S(=O)(=O)c1cccc(C(=O)O)c1 | -0.045 | -10 | -3 | -13 | / | 70*
COC(=O)c1ccc(NC(=S)NC2CCc3ccccc32)cc1 (centres undefined) | -0.45 | 2 | -10 | 6 | 0.16 | -16
O=C(CSc1nnc(-c2ccc(F)cc2)c2ccccc12)NCC1CCCO1 (centres undefined) | -0.38 | -16 | -5 | -10 | -0.013 | 1
CCCN(Cc1nnc(-c2ccccc2Cl)o1)C(=O)c1cc([N+](=O)[O-])cc([N+](=O)[O-])c1 | 0.28 | -9 | -5 | 57 | -0.57 | 2
Nc1cc(Cl)ccc1Oc1ccc(Cl)cc1 | / | -10 | 3 | -16 | 0.029 | 80*
O=C(c1cccnc1)N1CCN(Cc2cccc(F)c2)CC1 | 0.54 | -14 | 2 | 5 | 0.22 | 75*
CC(C)N(Cc1cn[nH]c1-c1ccc(-c2ccccc2)cc1)Cc1nccn1C | -0.019 | -7 | -7 | 5 | -0.021 | -16
COc1ccccc1NS(=O)(=O)c1cc(C(=O)N2CC(C)CC(C)C2)ccc1C (centres undefined) | -1.8 | -4 | -9 | 26 | -0.81 | -2
CCOc1cc(/C=N/NC(=O)COc2ccccc2C)ccc1OC(=O)c1cccs1 | 1.2 | -8 | 0 | 65* | 0.69 | 0
COc1ccc(CN2CCN(c3ccc(F)cc3)CC2)c(OC)c1OC | -1.1 | -9 | -6 | -25 | -0.025 | -8
O=C1C(=Cc2cccn2-c2ccc(O)cc2)C(=O)c2ccccc21 | / | 27 | 2 | -1 | / | 84*[fluorescence artefact?]
N#C/C(=C\c1cn(CCOc2ccccc2)c2ccccc12)C(=O)NCc1cccs1 | 0.16 | -1 | -3 | 2 | 0.57 | -2
O=C(COc1ccc(Cl)cc1Cl)Nc1ccc(CN2CCCCC2)cc1 | 0.92 | 38* | 0 | 17 | -0.49 | -4
CC1CCC(C(C)C)C(OCC(O)CNC(C)c2ccccc2)C1 (centres undefined) | -1.9 | 4 | -6 | 67* | 0.98 | -11
Cc1cc(Nc2ccccc2)c2c([N+](=O)[O-])ccc(C)c2n1 | -0.82 | -5 | -8 | 71* | -1.3 | -14
NC(=O)c1ccccc1NC(=O)c1ccccc1Cl | / | -6 | -7 | / | -0.076 | 8
Nc1ccc(C(=O)OC2CCOC2=O)cc1[N+](=O)[O-] (centres undefined) | -0.12 | -10 | -5 | -10 | 1.2 | -1
SMILES | ROMK mod | NCF1 inh | RBBP9 inhibitor | WT yeast gro inh | Cl transport mod | 14-3-3 Bad PPI
Cc1ccc(CNC(=O)c2ccc(CN3CCOCC3)cc2)cc1 | 0.17 | 37* | 2 | 16 | / | 24
CCOC(=O)c1cc(-c2ccc(OC)cc2OC)nn1-c1ccc(C(=O)O)cc1 | 0.088 | 0 | -7 | -9 | -0.41 | -14
COc1ccc(C(=O)NC(=S)NNC(=O)c2cnccn2)cc1 | 0.86 | -9 | -8 | -4 | 0.98 | -18
CS(=O)(=O)c1cccc(NC(=O)C2CC2)c1 | / | -5 | -6 | -3 | -1.1 | -5
CN(CCCC(=O)NCc1ccco1)S(=O)(=O)c1ccccc1 | 0.042 | -11 | 8 | 60* | 2 | 0
O=C1Nc2ccccc2N(O)N1c1cc(-c2ccc(Cl)cc2)[nH]n1 | 0.42 | -9 | -2 | 24 | 1.3 | -3
Cc1ccc(-c2sc(-c3cccnc3)nc2CC(=O)O)cc1 | 0.33 | -4 | -3 | 3 | -0.43 | 75*
O=C(CCc1nc2ccccc2s1)OCc1ccccc1 | / | -3 | -10 | -15 | -0.051 | 2
Cc1ccc(OCc2cnc(Cl)s2)c(C)c1 | 0.023 | -3 | -5 | -6 | 0.35 | -9
Cn1ncc([N+](=O)[O-])c1C(=O)Nc1ccc(-c2nc3ccccc3o2)cc1 | -0.24 | -2 | -13 | -4 | 0.6 | -4
O=C(O)c1ccc(-c2nc(-c3ccc(Cl)cc3)cs2)cc1 | -0.45 | -8 | -4 | 31 | -0.75 | -2
c1ccc(Nc2nc(NCc3ccco3)c3ccccc3n2)cc1 | / | -33 | 8 | / | -1.8 | 4
O=C(CSc1nnc(-c2c[nH]c3ccccc23)o1)N(Cc1ccccc1)c1ccc(F)cc1 | / | -9 | -22 | 59* | 0.98 | -3
O=C1NC(=S)/C(=C\c2ccc(-c3ccccc3Cl)o2)S1 | -0.0018 | -2 | -2 | 34 | 25* | -33
CC(C)Oc1cc(N)c(Cl)cc1Cl | 0.73 | -6 | -7 | -7 | 0.77 | -1
CCSc1ccc2cc(OC)ccc2[n+]1CC | 0.52 | 15 | -2 | 62* | 0.39 | 30
C(=C\c1ccccc1)/CN1CCN(C(c2ccccc2)c2ccccc2)CC1 | / | -1 | 0 | 70* | 0.026 | -4
Cc1nn(CCC(=O)O)c2nc(-c3cccnc3)cc(C(F)(F)F)c12 | / | -7 | -6 | -5 | -0.42 | 73*
Cc1ccc(-n2c(-c3ccccc3)cc(/C=N/NC(=O)CC#N)c2-c2ccccc2)cc1 | 0.064 | -11 | -5 | 73* | 0.061 | -18
CC1Cc2ccccc2N1c1ncnc2c1nnn2Cc1ccccc1 (centres undefined) | -0.22 | -12 | 3 | 65* | 0.16 | -20
NC(=O)Cn1cnc2nc3n(c2c1=O)CCC3 | -1.9 | -3 | -5 | -20 | -0.018 | -18
FC(F)(F)c1ccc(Cl)c(N/N=C/c2ccc(N3CCOCC3)s2)c1 | 0.34 | -15 | 2 | 58* | 0.64 | -18
COc1ccc(C(C)=O)cc1COC(=O)c1ccc(OCc2c(C)noc2C)cc1 | -0.54 | 7 | 0 | -19 | 0.58 | 73*
CN(Cc1cnn(C)c1)S(=O)(=O)c1cccc([N+](=O)[O-])c1 | -0.1 | 8 | -2 | -5 | -0.11 | 3
CCc1c(C)c(C#N)c2nc3ccccc3n2c1NCc1ccccn1 | -0.43 | -10 | -10 | -21 | -2 | -13
Cc1cnc(C(=O)OCC(=O)N2c3ccccc3CC2C)cn1 (centres undefined) | 0.00084 | 0 | 1 | -4 | / | -7
CN1CCN(CC(=O)Nc2ccc(OCc3ccccc3)cc2)CC1 | -0.95 | -1 | 7 | -1 | 0.37 | 87*
